Compound activity (PubChem BioAssay)
M5 ag = CHRM5 agonism in calcium assay; CHO-K1 hM5 cells, Fluo-8 calcium fluorescence; 0% DMSO wells, 100% maximal acetylcholine response; activation, % at 3 µM; actives 0.19% (n = 360,000);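 active = activation above the run's mean over test compounds plus 3 SD, cut at about 23% in these data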;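 also: signal is peak over basal fluorescence ratio across the kinetic read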
CHRM4 agonist = agonists of human muscarinic M4 receptor (CHRM4). CHO-K1 hM4/Gqi5, Fluo-8 calcium fluorescence; vehicle 0%, full acetylcholine response 100%. activation, % at 3 µM. actives 0.14% (n = 360,000). AID 624127;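 active = activation above the run mean over all test wells plus 3 SD, cut at about 32% in these data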;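 also: peak over basal fluorescence ratio per well then scaled between controls; 0% = DMSO wells and 100% = acetylcholine at EC100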
Target sequence (P08173 whole entry, looked up): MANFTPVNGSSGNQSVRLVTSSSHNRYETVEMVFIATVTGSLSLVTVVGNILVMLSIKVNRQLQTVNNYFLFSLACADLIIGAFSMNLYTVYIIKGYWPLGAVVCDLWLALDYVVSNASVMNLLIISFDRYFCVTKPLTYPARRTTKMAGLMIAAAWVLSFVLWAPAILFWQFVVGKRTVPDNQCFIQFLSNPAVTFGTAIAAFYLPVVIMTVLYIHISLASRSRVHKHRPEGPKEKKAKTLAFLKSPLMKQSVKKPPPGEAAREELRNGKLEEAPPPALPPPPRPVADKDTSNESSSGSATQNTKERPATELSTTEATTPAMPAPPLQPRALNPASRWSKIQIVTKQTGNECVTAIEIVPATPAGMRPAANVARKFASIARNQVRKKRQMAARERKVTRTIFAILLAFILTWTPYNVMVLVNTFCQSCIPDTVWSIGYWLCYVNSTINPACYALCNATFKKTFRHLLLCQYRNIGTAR
CHRM5 antagonist = CHRM5 antagonism in calcium assay; P08912; CHO-hM5 cells, Fluo-8 calcium fluorescence, ACh EC80; inhibition, % at 3 µM; actives 0.59% (n = 360,000);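 active = inhibition above a per-plate cutoff, the mean of that plate's test compounds plus 3 SD, cut at about 27% in these data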;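 also: 0% = acetylcholine EC80 with DMSO and 100% = DMSO without agonist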
CHRM4 antagonist = blocks acetylcholine activation of human M4 receptor | P08173 | CHO-hM4 cells, ACh EC80, Fluo-8 calcium fluorescence | inhibition, % at 3 µM | actives 0.73% (n = 360,000);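 active = inhibition above its plate's cutoff, the mean inhibition of sample wells plus 3 SD, cut at about 27% in these data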;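 also: 0% = acetylcholine EC80 with DMSO and 100% = DMSO without agonist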
M4 PAM = positive allosteric modulators of human muscarinic M4 receptor; P08173; CHO-K1 hM4/Gqi5, Fluo-8 calcium fluorescence, ACh EC20; 0% = ACh EC20, 100% = maximal ACh; activation, % at 3 µM; actives 0.4% (n = 360,000);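 active = activation above its plate's cutoff, the mean activation of sample wells plus 3 SD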
CHRM5 PAM = CHRM5 positive allosteric modulation; activation, % at 3 µM; CHO-K1 hM5, Fluo-8 calcium, ACh EC20 PAM; 0% = ACh EC20, 100% = ACh EC100; actives 0.3% (n = 360,000);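 active = activation above the run cutoff, the mean activation of all test compounds plus 3 SD, cut at about 18% in these data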
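Assay system: CHO-K1 hM5 cells. Also added: acetylcholine at EC20 concentration, added after compound. Dosing: 3 µM, single dose. Times: compound preincubation 140 s before EC20 acetylcholine addition. Signal: Fluo-8 calcium fluorescence. Measure: % activation relative to EC20 and EC100 ACh responses. Repeats: singlicate, one well per test compound.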
An asterisk follows results filed as active. This is a sample that favours compounds with a hit; in the whole collection about 1.8% have one here.

SMILES | M5 ag | CHRM4 agonist | CHRM5 antagonist | CHRM4 antagonist | M4 PAM | CHRM5 PAM
CC(C)CN(C(=O)COC(=O)CCc1c[nH]c2ccccc12)c1c(N)n(Cc2ccccc2)c(=O)[nH]c1=O | 1 | 2 | 7 | 0 | 2 | 1
Cc1ccc(S(=O)(=O)Nc2ccc3c(c2)nc(CCN2CCN(c4ccccn4)CC2)n3C)cc1 | -9 | 5 | 14 | 17 | -12 | -6
Cc1cc(F)ccc1-c1cc(C(=O)NCc2ccc(C(F)(F)F)cc2)[nH]n1 | 33* | 20 | 5 | -7 | -4 | 1
CCN(C(=O)CSc1nnnn1C)c1c(N)n(Cc2ccccc2)c(=O)[nH]c1=O | 2 | 2 | -4 | 2 | 1 | -1
CC(=O)Nc1ccc(NC(=O)C(C)OC(=O)c2ccc(S(=O)(=O)N3CCCCCC3)cc2)cc1 (centres undefined) | 3 | 0 | 12 | -4 | 5 | -7
CC1CCN(c2nc3ccccc3n2CC(=O)c2ccccc2)CC1 | -8 | 1 | 6 | 58* | -26 | -17
COc1ccc(-n2nc(C(=O)NCC(=O)NCCCN3CCC(C)CC3)c3ccccc3c2=O)cc1Cl | -4 | 0 | 0 | 14 | -13 | 1
O=C(COC(=O)c1cc2ccccc2cc1O)NCc1ccccc1 | 7 | 2 | -8 | -6 | 1 | 18*
CCCCCc1c(-c2ccc(OC)cc2)ncn1CCc1ccccc1OC | 2 | 10 | 17 | 34* | -12 | -22
Cn1c(CCN2CCN(c3ccccn3)CC2)nc2cc(NC(=O)COc3ccc(Cl)cc3)ccc21 | -5 | 22 | 27* | 21 | -14 | -16
Cc1ccc2cc3cc(C(=O)NCCN4CCOCC4)oc3nc2c1 | 2 | 3 | -13 | -6 | 12 | 21*
COc1ccc(O)c(C(=O)c2coc(=N)c(C(=O)Nc3ccc(SC(F)F)cc3)c2)c1 | 8 | 28 | 28* | 23 | -21 | -33
COc1cccc(NC(=O)COC(=O)c2c3c(nc4ccccc24)CCC(C)C3)c1 (centres undefined) | -4 | 6 | 26 | 41* | -12 | -22
O=C(CSc1ccc(-c2ccccn2)nn1)c1ccccc1 | -3 | 7 | 5 | -10 | -11 | -3
Cn1c(=O)c2c(O)cc(=O)[nH]c2n(-c2ccccc2)c1=O | -2 | 0 | 2 | -1 | 2 | -5
Cc1ccc(N(CC(=O)NC(C)(C)C)C(=O)CS(=O)CC(=O)Nc2ccc3c(c2)OCO3)cc1 (centres undefined) | 0 | 0 | 2 | -2 | 5 | 3
O=C(/C=C/c1cc2ccccc2o1)c1ccccc1O | -10 | -1 | 5 | -12 | 8 | -8
COC(=O)c1c(NC(=O)c2ccccc2)sc2c1CC(C)(C)NC2(C)C | 0 | 1 | 0 | 0 | -3 | -8
Fc1ccc(C[n+]2csc3ccccc32)cc1 | 46* | 6 | 43* | 28* | -7 | 3
Cc1cc(OCc2cc(C(=O)N3CCC(Oc4cccnc4)CC3)no2)cc(C)c1Cl | 2 | 19 | 24 | 35* | -12 | -24
CC[C@@H](C)[C@@H]1CN([C@@H](C)CN2CCC[C@H]2CN2C(N)=NC[C@H]2CC(C)C)C(=N)N1CCCC1CCCC1 | -3 | 0 | -8 | 8 | -12 | -4
CCc1nnc(NC(=O)CN2CCCC(C)C2)s1 (centres undefined) | -1 | 1 | 8 | -6 | 2 | -2
O=C1Nc2ccc(Br)cc2C12NNc1ccccc1O2 (centres undefined) | 22 | 24 | 31* | 21 | -6 | -13
OCCOc1nnnn1-c1ccccc1 | 1 | 1 | -5 | 1 | 10 | 6
CCOC(=O)C1=C(CC)Nc2ccccc2N/C1=N\S(=O)(=O)c1cc(Br)ccc1Br | 2 | 29 | 65* | 15 | -17 | -16
SMILES | M5 ag | CHRM4 agonist | CHRM5 antagonist | CHRM4 antagonist | M4 PAM | CHRM5 PAM
CC(=O)Nc1ccc(NC(=O)CCNC(=O)c2ccccc2Cl)cc1 | -2 | 0 | 10 | 5 | 7 | 0
O=C(c1cccc(NS(=O)(=O)c2ccc(F)c(F)c2)c1)N1CCN(C(c2ccccc2)c2ccccc2)CC1 | -2 | 2 | 9 | -9 | 31* | -4
N#Cc1c(C(F)(F)F)cc(-c2ccco2)nc1SCc1ccncc1 | 0 | 16 | 26 | 25 | -7 | -5
C#CCN(Cc1ccco1)C(=O)c1cc(COc2cccc3cccnc23)on1 | 5 | 10 | 7 | -6 | -6 | -3
O=S(=O)(c1cccc2cnccc12)N1CCCNCC1 | -1 | 1 | 4 | -2 | -3 | -4
CCc1nnc(NC(=O)c2cc(-c3ccco3)nc3ccccc23)s1 | 1 | 1 | -5 | -8 | 4 | 14
COc1cc(C(=O)NNC(=O)COc2ccc(C)cc2)ccc1OCC(=O)N1CCOCC1 | 4 | 1 | -4 | -8 | 23* | 0
COc1ccccc1CNC(=O)Nc1nc(C(N)C(C)C)cs1 (centres undefined) | 1 | 1 | 0 | 3 | 2 | -2
OCCC1CN(Cc2cnc(-c3ccc(Cl)cc3)nc2)CCN1C1CCCCC1 (centres undefined) | -9 | 5 | 30* | 2 | -25 | -14
CCOC(=O)c1ccc(NC(=O)CSc2nnc(-c3cccs3)n2C)cc1 | 3 | 2 | -8 | -9 | 4 | 21*
CN1CCN(CCC(=O)N2c3ccccc3Sc3ccc(C(F)(F)F)cc32)CC1 | -6 | 3 | 11 | 12 | -11 | -19
CC12CCC(=O)C=C1CCC1C2CCC2(C)C(c3csc(N)n3)CCC12 (centres undefined) | -4 | 19 | 19 | 47* | -15 | -35
C[n+]1cn(CC(O)COCc2ccccc2)c2ccccc21 (centres undefined) | -2 | 1 | -1 | -8 | 1 | 0
O=C(/C(=C/c1ccc(Cl)cc1)c1nc2ccccc2[nH]1)c1cccs1 | -6 | 4 | 20 | 66* | -16 | -23
COc1ccccc1N=C1NC(=O)/C(=C/c2ccc(N(C)C)cc2)S1 | 51* | 22 | 36* | 14 | -14 | -15
CCOc1ccc(Nc2nc(N)nc(CSC(=S)N3CCOCC3)n2)cc1 | -10 | 14 | 34* | 2 | -22 | -26
O=C(CSc1nnc(Cn2nnc3ccccc32)o1)N(Cc1ccc(Cl)cc1)c1ccccc1 | 2 | 8 | 30* | 13 | -12 | -18
Cc1cccc2c1cnn2C(=O)CCC(=O)N1CCC(C)CC1 | -1 | 2 | -2 | 0 | 1 | -3
COc1ccc(NS(=O)(=O)c2cc(NC(=O)c3ccc(=O)[nH]n3)ccc2C)cc1 | 2 | 0 | 17 | 5 | -2 | -7
